Measurements pooled from the literature.
Compare with care: the assays were run in different laboratories.
Target: Insulin-like growth factor 1 receptor (IGF1R, Homo sapiens, UniProt P08069)

Compound | test | conditions | remaining binding [%]
Cc1cnn2ncc(-c3ccnc(N(C)C)n3)c2c1 | binding | 1 µM | 100
COc1cnc(Nc2cccc(S(N)(=O)=O)c2)nc1N1CCN(c2ccccc2)C(=O)C1 | binding, competition with immobilised ligand | 1 µM | 100
C[C@@H]1CN(c2ccc3ncc(-c4ccc5[nH]nc(C6CC6)c5c4)n3n2)C[C@H](C)O1 | binding, competition with immobilised ligand | 50 nM | 99
N#Cc1ccccc1CSc1nnc2c(n1)[nH]c1ccccc12 | binding, competition with immobilised ligand | 10 µM | 91
F[C@@H]1CCN(c2nccc(-c3cnn4ncccc34)n2)C1 | binding | 1 µM | 89
CC(=O)c1c(NS(C)(=O)=O)c2cc(-c3ccc(Cl)cc3)c(-c3ccc(Cl)cc3Cl)nc2n(C)c1=O | cell-free assay, competition with immobilised ligand | 1 µM | 100
O=C(Nc1c[nH]nc1C(=O)NC1CCNCC1)c1cc(F)cc(F)c1 | binding, competition with immobilised ligand | 1 µM | 100
CC(C)CC(=O)N1CCc2nc(-c3ccc(Br)cc3)nc(N(C)Cc3ccccc3)c2C1 | cell-free assay, competition with immobilised ligand | 0.1 µM | 83
O=C(NCCCN1CCOCC1)c1ccc(Nc2nccc(-c3cc4ccccc4s3)n2)cc1 | binding, competition with immobilised ligand | 1 µM | 100
C[C@@H](c1ccc(-n2cnc3c(N)ncnc32)cc1)N1CCc2nn(C)c(Cc3ccccc3)c2C1=O | binding, competition with immobilised ligand | 0.1 µM | 38
N[C@H]1CCN(c2nccc(-c3cnn4ncccc34)n2)C1 | binding | 1 µM | 81
O=C1NC(c2ccccn2)Sc2ccccc21 (stereo not shown) | cell-free assay, competition with immobilised ligand | 1 µM | 80
C[C@H]1CCN(c2nccc(-c3cnn4ncccc34)n2)C1 | binding | 1 µM | 90
COc1ncc2cc3ccccc3nc2c1C#N | cell-free assay, competition with immobilised ligand | 5 µM | 86
CC1CCCN1c1nccc(-c2cnn3ncccc23)n1 (stereo not shown) | binding | 1 µM | 96
c1cncc(-c2cccc(Nc3nccc(NC4CCCCC4)n3)c2)c1 | binding, competition with immobilised ligand | 10 µM | 67
CN1CCN(c2cnc3c(C4CCN(C(=O)c5ccc(OC(F)(F)F)cc5N)CC4)ncnc3c2)CC1 | cell-free assay, competition with immobilised ligand | 1 µM | 100
Cc1cnc(Nc2ccc(C(=O)N3CCC(N4CCCC4)CC3)cc2)nc1-c1cc2ccccc2s1 | binding, competition with immobilised ligand | 1 µM | 45
CN(C)c1ncc(F)c(-c2cnn3ncccc23)n1 | binding | 1 µM | 100
COc1ccc2c(c1)O[C@@H](c1ccc(OC)c(OC)c1)C[C@H]2NC(=O)C1(c2ccc3c(c2)OC(F)(F)O3)CC1 | cell-free assay, competition with immobilised ligand | 1 µM | 90
O=C(c1ccc(Nc2nccc(-c3cc4ccccc4s3)n2)cc1)N1CCC(N2CCCC2)CC1 | binding, competition with immobilised ligand | 1 µM | 100
CCOCCn1cc(C(=O)Nc2ccc(-n3nc(-c4cccnc4)cc3C(F)(F)F)cn2)ccc1=O | cell-free assay, competition with immobilised ligand | 1 µM | 96
CN(c1nccc(-c2cnn3ncccc23)n1)C1CC1 | binding | 1 µM | 93
CNC(=O)[C@@H]1CC[C@@H](n2c(-c3ccc4cnccc4c3)nc3ccc(C(=O)NCc4cccc(C(N)=O)c4)cc32)C1 | binding, competition with immobilised ligand | 1 µM | 100
CO[C@@H](C)c1c(Nc2ccc([C@H](N(C)C(=O)C3CCS(=O)(=O)CC3)C(F)(F)F)cc2)cnc2cc(Cl)nn12 | cell-free assay, competition with immobilised ligand | 1 µM | 100
